Screening results: PubChem, several laboratories
CXCR6 block = inhibitors of human CXCR6 receptor; O00574; CHO-K1 PathHunter CXCR6 beta-arrestin, luminescence; inhibition, % at 20 µM; 360,000 tested, 0.36% active; AID 602244; in the data active means inhibition above about 34%, passing the limit was not always enough;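 further: antagonist mode with CXCL16 agonist at 10 nM final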
APJ antag = blocks the human apelin receptor APJ | CHO-K1 APJ beta-arrestin complementation, luminescence | inhibition, % at 20 µM | AID 2521 | 330,000 tested, 0.32% active;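 active means inhibition above about 40% at 20 µM, limit read from the data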;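 further: cells challenged with 10 nM apelin-13 agonist together with compound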
Target sequence (P35414 whole entry, looked up): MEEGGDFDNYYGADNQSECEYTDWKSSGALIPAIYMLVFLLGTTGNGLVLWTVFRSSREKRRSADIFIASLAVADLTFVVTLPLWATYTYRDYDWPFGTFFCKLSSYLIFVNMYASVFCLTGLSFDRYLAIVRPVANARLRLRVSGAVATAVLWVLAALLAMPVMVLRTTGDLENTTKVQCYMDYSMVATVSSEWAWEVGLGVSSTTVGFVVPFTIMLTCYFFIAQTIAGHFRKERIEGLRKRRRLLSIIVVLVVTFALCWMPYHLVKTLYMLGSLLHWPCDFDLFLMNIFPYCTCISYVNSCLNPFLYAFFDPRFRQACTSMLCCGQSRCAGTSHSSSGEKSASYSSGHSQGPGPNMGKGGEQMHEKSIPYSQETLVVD
APJ agonist = activates the human apelin receptor APJ; P35414; CHO-K1 APJ PathHunter beta-arrestin, luminescence; 0% DMSO wells, 100% apelin; activation, % at 20 µM; 330,000 tested, 0.11% active; AID 2520;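 active means activation more than six SD over the plate average, tested at 20 µM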
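Test system: CHO-K1 APJ beta-arrestin complementation cell line. Amount: cell density 1000 per well. Controls: DMSO negative, 10 nM Apelin-13 positive. Signal: luminescent beta-gal fragment complementation, chemiluminescent substrate. Read-out basis: agonist-driven arrestin binding to APJ. Timing: compound stimulation 90 min at 25 °C, detection 60 min.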
EBI2 antag = EBI2 (human) antagonism; P32249; EBI2 beta-arrestin recruitment, luminescence, 7a,25-OHC stimulated; inhibition, % at 5 µM; 360,000 tested, 0.81% active; in the data active means inhibition above about 38%;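 further: enzyme fragment complementation signal reports receptor beta-arrestin coupling in cells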
m5-HT2A agonist = agonists of mouse serotonin 5-HT2A receptor (HTR2A) | activation, % at 7.6 µM | P35363 | CHO-K1 mHTR2A beta-arrestin complementation, luminescence; percent of 30 µM serotonin response | 360,000 tested, 0.66% active;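 active means activation above a run cutoff, the mean activation of all tested compounds plus 3 SD, cut at about 14% in these data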
CCR6 antagonist = CCR6 (human) receptor antagonism; CHO-K1 CCR6 PathHunter beta-arrestin, luminescence, CCL20-stimulated; inhibition, % at 20 µM; 340,000 tested, 0.49% active;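 active means compounds whose inhibition of the agonist-driven luminescence signal at 20 µM reaches about 50%, limit read from the data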;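 further: cells stimulated with CCL20 at 14 nM final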
EBI2 antag conf = EBI2 (human) antagonism, single concentration confirmation; shares compounds with EBI2 antag; EBI2 beta-arrestin luminescence, 7a,25-OHC antagonism; inhibition, % at 5 µM; 2,400 tested, 29% active; AID 651997;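 active means inhibition of at least 50%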
EBI2 ag = activates EBI2, counter-screen for EBI2 antagonists; shares compounds with EBI2 antag; EBI2-expressing cells, agonist mode, luminescence, 60 min; 0% vehicle, 100% 7α,25-dihydroxycholesterol control; activation, % at 5 µM; 2,400 tested, under 10 active; AID 652000;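 active means activation of at least 50%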
bGal cs = inhibits E. coli beta-galactosidase, counter-screen for EBI2 antagonists; shares compounds with EBI2 antag; purified beta-galactosidase, luminescent Galacton Star, 15 min; inhibition, % at 5 µM; 2,400 tested, 1% active; AID 652176;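 active means replicate-average signal at least 3 plate SD below neutral wells, shown as high inhibition, flagging enzyme-inhibiting false positives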;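 further: higher means stronger loss of beta-gal luminescence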
Numbers stand for hits; . = inactive; / = not tested or not shown. This is a sample that favours compounds with a hit; in the whole collection about 2.1% have one here.

SMILES	CXCR6 block	APJ antag	APJ agonist	EBI2 antag	m5-HT2A agonist	CCR6 antagonist	EBI2 antag conf	EBI2 ag	bGal cs
CCCC(=O)N1CCC1(C)C(=O)NS(=O)(=O)c1cccs1 (configuration not stated)	.	/	/	.	.	/	/	/	/
CCOC(=O)C1CCN(C(=O)COc2ccc(Br)cc2)CC1	.	.	.	75	.	.	67	.	.
COc1ccc(NCCNc2ccc(OC)cc2)cc1	.	.	.	40	.	.	.	.	.
CC(=O)Nc1ccc(Nc2nc(C(F)(F)F)nc3c2nnn3Cc2ccccc2Cl)cc1	.	.	.	.	.	.	/	/	/
Cc1nnc(NC(=O)CCC(=O)NC2CCCCCCC2)s1	.	.	.	.	.	.	/	/	/
COc1ccc(N2CCN(C(=O)COc3ccc(Cl)cc3Cl)CC2)cc1	.	.	.	51	.	.	.	.	.
COc1ccc(-n2nnnc2C(c2cccs2)N2CCN(C/C=C/c3ccccc3)CC2)cc1 (configuration not stated)	.	/	/	.	.	/	/	/	/
O=C1C=C(c2ccc3ncccc3c2)C[C@@H](c2ccc(F)cc2)C1	.	.	.	75	.	.	61	.	.
CSc1ccccc1OCc1cc(C(=O)N2CCCC(C)C2)no1 (configuration not stated)	.	.	.	.	.	.	/	/	/
CCOC(=O)C1=CC[C@@H](c2ccccc2)N(S(=O)(=O)c2ccc(C)cc2)[C@@H]1C#N	/	/	/	.	.	/	/	/	/
Cc1ccc(C(=O)C2CCN(C(=O)c3ccc(C)cc3)CC2)cc1	.	.	.	57	.	.	.	.	.
CCN(CC)S(=O)(=O)c1ccc2oc(C(=O)NC3CCCc4ccccc43)c(C)c2c1 (configuration not stated)	.	.	.	43	.	.	.	.	.
COc1ccc(Cn2c(=O)c3cccnc3n(Cc3ccc([N+](=O)[O-])cc3)c2=O)cc1	.	.	.	47	.	.	.	.	.
COc1ccc(CNC(=O)COc2ccc(Br)c(C)c2)cc1	.	.	.	.	.	.	/	/	/
Cc1ccc(NCCc2ccc(C)nc2)cc1	.	.	.	47	.	.	.	.	.
Brc1ccc(C2=Nn3cnnc3SC2)cc1	.	.	.	.	.	.	/	/	/
COc1cc2c(cc1OC)C(c1ccc(Cl)cc1)=NCC2	.	.	.	.	.	.	/	/	/
Cc1nn(Cc2ccc(F)cc2)c(C)c1NC(=O)c1cnn2c1NC(c1ccccc1)CC2C(F)(F)F (configuration not stated)	.	.	.	.	.	.	/	/	/
COc1ccccc1N1CCN(S(=O)(=O)c2ccc3nc(-c4ccccc4)[nH]c3c2)CC1	.	.	.	53	.	.	.	.	.
COc1cc(C(=O)NC(C)CCn2cccn2)ccc1OC1CCN(C(C)=O)CC1 (configuration not stated)	.	.	.	.	.	.	/	/	/
Cc1nn(Cc2ccc(Cl)cc2Cl)c(C)c1NC(=O)c1ccc(COc2cc(Cl)ccc2Cl)o1	.	.	.	47	.	.	.	.	.
O=C(Cc1cccc([N+](=O)[O-])c1)Nc1ccc(C(=O)N2CCCCC2)cc1	.	.	.	.	.	.	/	/	/
Cc1ccc(S(=O)(=O)N2CCN(C(=O)COC(=O)c3ccc([N+](=O)[O-])o3)CC2)c(C)c1	.	.	.	.	.	.	/	/	/
COc1ccc(NC(=O)CN2CCN(C3c4ccccc4-c4ccccc43)CC2)cc1	.	.	.	47	.	.	.	.	.
CCc1ccccc1N(C)S(=O)(=O)c1ccc(-c2cc(C)no2)s1	.	.	.	.	.	.	/	/	/
SMILES	CXCR6 block	APJ antag	APJ agonist	EBI2 antag	m5-HT2A agonist	CCR6 antagonist	EBI2 antag conf	EBI2 ag	bGal cs
Cc1ccc(S(=O)(=O)N2CCCN(C(=O)c3ccc(-n4nccc4C)cc3)CC2)cc1	.	.	.	47	.	.	.	.	.
Cc1ccc(N2CC(C(=O)Nc3cc(C)ccc3F)CC2=O)cc1 (configuration not stated)	.	.	.	53	.	.	.	.	.
COc1cccc(OC)c1C(=O)N1CCN(C(=O)c2ccc(-c3ccccc3)cc2)CC1	.	.	.	78	.	.	.	.	.
CC(c1ccco1)N(C(=O)c1ccc(Cl)c([N+](=O)[O-])c1)c1ccccn1 (configuration not stated)	.	.	.	.	.	.	/	/	/
COc1cccc(CCN2C(=O)C(=O)N([C@@H](CNCc3ccccc3)Cc3ccccc3F)C[C@@H]2C(C)(C)C)c1	/	.	.	/	/	.	/	/	/
O=C(c1ccc(Cl)cc1)N1CCN(c2ccc(F)cc2)CC1	.	.	.	51	.	.	.	.	.
Cc1ccc(C(=O)N2CCC(C(=O)c3ccc(F)cc3)CC2)cc1	.	/	/	52	.	.	50	.	.
COc1ccc(CNC(=O)C2CCN(S(=O)(=O)c3ccc(Br)s3)CC2)cc1	.	.	.	68	.	.	.	.	.
CC(C)=CCC/C(C)=C/CNC(=O)C[C@H]1C[C@H](C(=O)N2CCCCC2)[C@@]2(CCc3ccccc3)c3[nH]c4cc(CCC(=O)N(C)C)ccc4c3CCN2C1=O	.	/	/	.	.	.	/	/	/
O=C(Nc1ccc(S(=O)(=O)N2CCCCC2)cc1)C1CC(=O)N(c2ccc(Cl)cc2)C1 (configuration not stated)	.	.	.	89	.	.	56	.	.
O=C1C=C(c2ccc3[nH]ccc3c2)C[C@@H](c2ccc(F)cc2)C1	.	.	.	52	.	.	62	.	.
Oc1ccccc1/C=N/Nc1nn[nH]n1	.	.	.	.	.	.	/	/	/
COc1ccccc1-n1cc2c([N+](=O)[O-])cc([N+](=O)[O-])cc2n1	.	.	.	.	.	.	/	/	/
